High-throughput results deposited in PubChem by several laboratories.
Lipid droplet: modulators of hepatic lipid droplet formation; AML12 mouse hepatocytes, oleate lipid droplets, BODIPY imaging; inhibition, % at 6.5 µM; actives 0.4% (n = 240,000); AID 1656;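 active means lipid droplet intensity inhibited by at least 50%, with more than 500 cells counted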
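Assay system: AML12 hepatocytes (mouse); Probe or stimulus: oleic acid at 100 µM to induce lipid droplet formation; Dosing: compound at 6.5 µM only; Schedule: compound with oleate, overnight; Detection: fluorescence imaging, 20x objective, two fields per well; Measure: % inhibition of lipid droplet signal.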
T cruzi repl: T. cruzi replication inhibition | inhibition, % (no concentration beside the values) | actives 1.4% (n = 300,000) | T. cruzi beta-gal in NIH3T3, luminescence, 90 h | AID 1885;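 active means mean inhibition across valid replicates above about 55%, limit read from the data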;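 further: signal also drops with host cell toxicity which is not excluded here; higher percent means less beta-gal luminescence so fewer parasites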
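Test system: β-gal T. cruzi (Tulahuen C4) inside NIH/3T3 cells / Quantity: 5,000 cells/well / Measured by: luminescence from GalScreen with 0.05% NP40, read after 60 min / Medium: DMEM plus 2% FBS / Measure: parasite load inhibition, % / Reagent: Tulahuen C4 trypomastigotes, 5000/well / Schedule: co-culture of at least 90 h after 3 h attachment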
Redox H2O2 prof: compounds producing H2O2 with reducing agent – biochemical, NIH compound library profiling, artefact control for MLSCN library redox annotation, primary screen; DTT-dependent redox cycling H2O2, phenol red/HRP absorbance; 100% = 100 µM peroxide control, 0% = buffer; activation, % at 10 µM; actives 0.03% (n = 200,000); AID 878;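 active means activation of at least 50% relative to the plate's high and low controls in the primary single-dose screen; inactive means activation below 50%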;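 further: compound incubated with DTT at 0.8 mM final as the reducing agent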
Lmaj promast: inhibitors of Leishmania major promastigote growth; Leishmania major promastigotes, resazurin fluorescence viability; actives 9% (n = 200,000); inhibition, % at 10 µM; in the data active means inhibition above about 50%;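 further: promastigotes grown with compound for 44 hours at 28 °C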
MPTP block: blocks calcium-induced mitochondrial swelling | isolated mouse mitochondria, Ca2+ swelling absorbance, 30 min | inhibition, % at 10 µM | actives 1.4% (n = 360,000);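 active means inhibition of 50% or more, scaled per plate between neutral and stimulator controls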
Lipid drop inh: hepatic lipid droplet formation inhibition, confirmed. AID 463183. AML12 mouse hepatocytes, BODIPY lipid droplet imaging; droplets induced with 100 µM oleic acid. inhibition, % at 5.2 µM. shares compounds with Lipid droplet. actives 65% (n = 870);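 active means inhibition of lipid droplet metric at least 50%, with more than 300 cells in each of four replicates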
AML12 tox img: toxic to AML12 mouse hepatocytes in counter-screen; shares compounds with Lipid droplet; DAPI nuclear morphology cytotoxicity imaging; active compounds read high; cells fed 100 µM oleate overnight; z-score at 5 µM; actives 3% (n = 870); AID 463200; in the data active means z-score above about 6.3;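 further: compound exposure lasted overnight at 37 °C before fixation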
AML12 tox ATP: AML12 hepatocyte cytotoxicity, confirmed; 530 tested, under 10 active; AML12 mouse hepatocyte viability, ATP luminescence; cells loaded with 100 µM oleic acid; cytotoxicity, % at 50 µM; shares compounds with Lipid droplet; AID 463219;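 active means cytotoxicity above 50% in each of four replicates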;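 further: compound exposure lasted overnight at 37 °C before the ATP read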
Hits are given with their value; i = inactive; nt = no result given; ! = not confirmed by another sample. Many of the other results were omitted from the sample, so hits are more common in it than they were.

SMILES	Lipid droplet	T cruzi repl	Redox H2O2 prof	Lmaj promast	MPTP block	Lipid drop inh	AML12 tox img	AML12 tox ATP
CCOc1cc2c(cc1OCC)C(c1ccccc1OC)OC(=O)C2 (stereo unspecified)	51	i	i	i	i	79	i	i
Cc1ccccc1C(=O)NC(NC(=S)Nc1ccc(S(N)(=O)=O)cc1)C(Cl)(Cl)Cl (stereo unspecified)	i	i	i	i	i	nt	nt	nt
CC(C)NC(=O)C1CCN(C2CCN(CC3CC=CCC3)CC2)CC1 (stereo unspecified)	i	i	i	i	i	nt	nt	nt
CCC(C)NCCOc1ccc(C(C)(C)c2ccccc2)cc1 (stereo unspecified)	51	65	i	100	i	i	i	nt
CCOc1ccccc1N1CCN(C(=O)NCc2ccc(C)cc2)CC1	65	i	nt	nt	i	i	i	i
CCCCCN(C(=O)CCC(=O)OCCOc1ccc(OCC)cc1)c1c(N)n(CCCC)c(=O)[nH]c1=O	nt	i	nt	nt	i	nt	nt	nt
CNC(=S)N(CCc1c(C)[nH]c2ccc(F)cc12)Cc1cccnc1	nt	i	nt	nt	i	nt	nt	nt
O=C1c2ccccc2C(=O)c2c(Nc3ccc(CCO)cc3)ccc(O)c21	113	i	nt	nt	i	115	i	nt
Cc1ccc(C2/C(=C(/O)c3cnn(-c4ccccc4)c3C)C(=O)C(=O)N2CCCN2CCOCC2)o1 (stereo unspecified)	96	i	nt	nt	nt	i	i	nt
CCOc1ccccc1CNCCO	i	i	i	i	i	nt	nt	nt
CC(C)(C)S(=O)N1Cc2cc(C(=O)Nc3ccc(-c4ccccc4)cc3)nc(-c3cccc(-c4cc5ccccc5o4)c3)c2[C@@H]1CCO (stereo partly specified)	nt	nt	nt	nt	i	nt	nt	nt
CCOC(=O)c1cc(CC)sc1NC(=O)C1CC(=O)NN1Cc1ccccc1 (stereo unspecified)	82	i	i	i	i	110	i	i
CCN(C(=O)COC(=O)c1cccc(S(=O)(=O)NCc2ccccc2)c1)c1ccccc1	nt	nt	nt	nt	i	nt	nt	nt
CN1CCN(C(=O)/C(=C/c2ccccc2)c2ccccc2)CC1	i	i	i	i	i	nt	nt	nt
c1ccc(SC23CCCCN(CCC2)[C@]32CO2)cc1 (stereo partly specified)	nt	nt	nt	nt	i	nt	nt	nt
CCOc1ccc(CCNC(=O)c2cc(-c3ccccc3)c(N3CCOCC3)s2)cc1OCC	100	i	nt	nt	i	112	i	i
O=C(CN1C(=O)NC2(CCOc3ccccc32)C1=O)c1ccc(Br)cc1 (stereo unspecified)	66	i	nt	nt	i	102	i	i
COc1ccc(N=C2NN=C(c3ccc4c(c3)OCCO4)CS2)cc1	i	i	i	i	i	nt	nt	nt
CCOc1ccc(CCNC(=O)COC(=O)c2cc(OC)c(OC)c(OC)c2)cc1OCC	75	i	i	i	nt	109	i	i
Oc1ccc(N=Nc2cccc(C(F)(F)F)c2)cc1C=Nc1ccc(N2CCOCC2)cc1	58	i	i	91	i	i	i	nt
CC1CN(C(=O)C2CC2)C(C)CN1C(=O)C1CC1 (stereo unspecified)	i	i	i	i	i	nt	nt	nt
CCN1C[C@@H]2[C@@H]3C(=O)N(C)C(=O)[C@@H]3[C@](Cc3ccccc3)(C1=O)N2C(=O)c1ccc(Cl)c(Cl)c1	nt	nt	nt	nt	i	nt	nt	nt
CCCNC1=CC(=O)CC(C)(C)C1	57	i	i	i	i	i	i	nt
COc1ccc(NC(=O)/C(=C\c2ccc(OC)c(OC)c2)NC(=O)c2ccco2)cc1	i	i	nt	nt	i	nt	nt	nt
Cc1ccc(-c2cc3nc(-c4ccccc4)cc(N)n3n2)cc1	i	i	i	i	i	nt	nt	nt
SMILES	Lipid droplet	T cruzi repl	Redox H2O2 prof	Lmaj promast	MPTP block	Lipid drop inh	AML12 tox img	AML12 tox ATP
Cc1ccc(/C=C/C(=O)NCC2COc3ccccc3O2)o1 (stereo unspecified)	53	i	i	i	i	i	i	nt
O=c1c(C/C=C/c2ccccc2)c(O)ccn1CCc1c[nH]c2ccccc12	60	i	i	i	i	105	i	i
CCNC(=S)N1CCc2cc(OC)c(OC)cc2C1COc1ccc(F)cc1 (stereo unspecified)	60	i	i	i	i	97	i	i
CCOC(=O)N1CCN(C(=O)CSCC(=O)Nc2nc(-c3ccc(-c4ccccc4)cc3)cs2)CC1	82	i	i	i	i	76	i	i
CCOC(=O)CCc1nc2ccccc2[nH]1	nt	i	i	i	i	nt	nt	nt
Cc1cccc(NC(=O)CSc2nnc(C)c(=O)n2N)c1	56	i	i	i	i	i	i	i
COc1ccc(C(=O)CSc2nnc(CC(=O)Nc3ccccc3OC)n2C)cc1	59	i	i	i	i	i	i	i
COc1c([N+](=O)[O-])cc(C(=O)NNC(=O)c2ccc(C)cc2)cc1[N+](=O)[O-]	56	i	nt	nt	i	i	i	nt
OCC1(CCCc2ccccc2)CCN(C2CCC2)CC1	i	i	nt	nt	i	nt	nt	nt
COc1ccc(CCNC(=O)[C@H](C)NC(=O)N2CCn3c2nc2ccccc23)cc1OC	i	i	nt	nt	i	nt	nt	nt
Cc1ccc(-n2nc3c(=O)n(C(C)C(=O)NCCC4=CCCCC4)nc(C)c3c2C)cc1 (stereo unspecified)	58	i	nt	nt	i	83	i	i
C(=C\c1ccccc1)/C=N/N1CCN(Cc2ccccc2)CC1	i	i	i	i	i	nt	nt	nt
CCc1ccc(OCc2ccc(C(=O)O)o2)cc1	59	i	nt	nt	i	i	i	nt
Oc1ccc(-c2cnc3c(Nc4cccc(OC(F)(F)C(F)F)c4)nccn23)cc1	nt	nt	nt	nt	i	nt	nt	nt
CC(C)NS(=O)(=O)c1ccc(NC(=O)C(C)OC(=O)CCC2CCCC2)cc1 (stereo unspecified)	nt	nt	nt	nt	i	nt	nt	nt
N#Cc1ccccc1S(=O)(=O)N1CCN(CC(O)COc2ccccc2F)CC1 (stereo unspecified)	i	i	nt	nt	i	nt	nt	nt
O=C(Cc1cccc2ccccc12)Nc1ccc(-c2cc3ccccc3oc2=O)cc1	72	i	i	i	i	100	i	i
Cc1ccccc1-n1nnnc1SCC(=O)NC1CC1	nt	nt	nt	nt	i	nt	nt	nt
CCC/C(=N/Nc1ccc(Cl)cc1)c1cnnc(-c2ccccc2)n1	nt	i	i	i	nt	nt	nt	nt
CCn1cc([N+](=O)[O-])c(C(=O)N2N=C(c3ccc4ccccc4c3)CC2c2cc(Br)ccc2O)n1 (stereo unspecified)	89	56	i	100	i	77	i	i
Cc1cc(-n2cnnn2)cc(C)c1S(=O)(=O)NCCOc1ccccc1	61	i	nt	nt	i	i	i	nt
Cc1ccccc1N/C(=N/S(=O)(=O)c1ccccc1)c1ccc(F)cc1	54	i	nt	nt	i	i	i	nt
